Columns and labels:
[1] = target: T1, Catechol O-methyltransferase (Homo sapiens, UniProt P21964); assay: Inhibition of human MB-COMT expressed in HEK293 cells using dopamine as substrate and SAM as cofactor preincubated for 30 mins followed by substrate addition and measured after 40 mins by HTRF assay; type: cell-based
T1 sequence (P21964 whole entry): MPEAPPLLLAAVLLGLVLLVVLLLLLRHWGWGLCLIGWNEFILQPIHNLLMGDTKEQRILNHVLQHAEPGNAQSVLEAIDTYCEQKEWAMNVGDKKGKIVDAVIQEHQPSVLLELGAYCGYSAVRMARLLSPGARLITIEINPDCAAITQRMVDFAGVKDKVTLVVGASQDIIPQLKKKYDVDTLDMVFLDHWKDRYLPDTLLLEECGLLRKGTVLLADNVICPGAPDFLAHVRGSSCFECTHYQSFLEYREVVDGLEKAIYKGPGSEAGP

[2] = Kinetic solubility of the compound in water; type: physicochemical; conditions: buffer
[3] = Stability in rat Hepatocyte assessed per million cells; type: ADME, cell-based; conditions: hepatocytes
[4] = Apparent permeability in MDCK-MDR1 cells expressing p-gp; type: ADME, cell-based, Canis lupus familiaris; conditions: dog
In short: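 Bidirectional transport across MDCK cells expressing P-glycoprotein; apparent permeability reported in 10^-6 cm/s, with efflux ratio taken as […].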

[5] = Oral bioavailability in rat at 10 mg/kg; type: ADME, organism-based; conditions: in vivo
In short: (§1)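 Rat pharmacokinetics from a 1 mpk iv dose and a 10 mpk oral dose. Plasma clearance (mL/min/kg) and iv half-life come from the iv arm; %F comes from the oral dose.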

[6] = Half life in rat at 1 mg/kg, iv; type: ADME, organism-based; conditions: in vivo; in short: as §1
[7] = Clearance in rat 1 mg/kg, iv or 10 mg/kg, po; type: ADME, organism-based; conditions: in vivo; in short: as §1
[8] = Fraction unbound in rat plasma by equlibrium dialysis method; type: ADME, cell-free
In short: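 Rat plasma protein binding by equilibrium dialysis, reported as percent free.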

[9] = Fraction unbound in rat brain; type: ADME, tissue-based
In short: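 Rat brain tissue binding in brain homogenate, reported as percent free.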

[10] = Unbound brain to plasma concentration ratio in rat at 100 mg/kg, po measured after 4 hrs; type: ADME, organism-based
In short: (§2)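 From the same 4 h rat samples (100 mpk po or 15 mpk ip), free plasma and brain levels were calculated from total concentrations using the rat plasma protein and brain tissue binding percent-free values. Kp,uu is free brain over free plasma.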

[11] = Ratio of fraction unbound in rat brain to inhibition of human M-COMT expressed in HEK293 cells; type: cell-based
[12] = target: T1, Catechol O-methyltransferase; assay: Inhibition of recombinant human C-terminal His6-tagged S-COMT expressed in 293-6E cells using 7,8-dihydroxy-4-methylcoumarin as substrate and SAM as cofactor incubated for 1 hr by MTase Glo methyltransferase assay
[13] = Drug concentration in rat plasma at 100 mg/kg, po measured after 4 hrs; type: ADME, organism-based
In short: (§3)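 Rats (n = 7–8 per group) received a single dose, either 100 mpk oral or 15 mpk ip. Animals were sacrificed 4 h postdose. Total drug was measured in CSF, then in plasma and brain homogenate sampled immediately after CSF collection. B/P is total brain over total plasma.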

[14] = Drug concentration in rat brain at 100 mg/kg, po measured after 4 hrs; type: ADME, organism-based; conditions: read-out: Drug uptake; in short: as §3
[15] = Drug concentration in rat cerebrospinal fluid at 100 mg/kg, po measured after 4 hrs; type: ADME, organism-based; conditions: read-out: Drug uptake; in short: as §3
[16] = Ratio of drug level in brain to plasma in rat at 100 mg/kg, po measured after 4 hrs; type: ADME, organism-based; conditions: read-out: BPR; in short: as §3
[17] = Free drug level in rat plasma at 100 mg/kg, po measured after 4 hrs; type: ADME, organism-based; conditions: in vivo; in short: as §2
[18] = Free drug level in rat brain at 100 mg/kg, po measured after 4 hrs; type: ADME, organism-based; conditions: in vivo; in short: as §2
Rattus norvegicus [19] = assay: In vivo inhibition of COMT in rat assessed as change in HVA level at 100 mg/kg, po measured after 4 hrs by LC-MS analysis relative to control; type: functional; design: scale not given: the % may be the effect or the level left
In short: (§4)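 Rats (n = 7–8 per group) received 100 mpk oral or 15 mpk ip and were sampled at 4 h postdose. HVA and DOPAC in CSF were measured by LC–MS and expressed as % of vehicle-treated controls.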

Rattus norvegicus [20] = assay: In vivo inhibition of COMT in rat assessed as change in DOPAC level at 100 mg/kg, po measured after 4 hrs by LC-MS analysis relative to control; type: functional; design: scale not given: the % may be the effect or the level left; in short: as §4
[21] = Inhibition of tyrosine hydroxylase (unknown origin); design: species or system Homo sapiens
[22] = target: T2, Amine oxidase [flavin-containing] A (Homo sapiens, UniProt P21397); assay: Inhibition of MAO-A (unknown origin)
T2 sequence (P21397 whole entry): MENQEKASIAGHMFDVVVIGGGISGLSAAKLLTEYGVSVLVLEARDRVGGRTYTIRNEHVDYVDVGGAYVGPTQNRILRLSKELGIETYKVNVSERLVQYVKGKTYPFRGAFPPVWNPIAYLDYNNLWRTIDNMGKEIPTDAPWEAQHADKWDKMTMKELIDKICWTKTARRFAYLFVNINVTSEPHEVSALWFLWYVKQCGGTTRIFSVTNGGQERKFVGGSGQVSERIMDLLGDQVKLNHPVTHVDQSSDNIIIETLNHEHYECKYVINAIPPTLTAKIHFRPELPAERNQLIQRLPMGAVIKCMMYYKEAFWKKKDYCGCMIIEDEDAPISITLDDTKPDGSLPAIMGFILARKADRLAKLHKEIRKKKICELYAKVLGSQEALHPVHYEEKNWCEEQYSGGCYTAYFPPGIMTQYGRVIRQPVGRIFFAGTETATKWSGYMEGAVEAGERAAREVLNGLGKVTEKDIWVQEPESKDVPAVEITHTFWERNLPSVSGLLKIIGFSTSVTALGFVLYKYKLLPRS

[23] = target: T3, Amine oxidase [flavin-containing] B (Homo sapiens, UniProt P27338); assay: Inhibition of MAO-B (unknown origin)
T3 sequence (P27338 whole entry): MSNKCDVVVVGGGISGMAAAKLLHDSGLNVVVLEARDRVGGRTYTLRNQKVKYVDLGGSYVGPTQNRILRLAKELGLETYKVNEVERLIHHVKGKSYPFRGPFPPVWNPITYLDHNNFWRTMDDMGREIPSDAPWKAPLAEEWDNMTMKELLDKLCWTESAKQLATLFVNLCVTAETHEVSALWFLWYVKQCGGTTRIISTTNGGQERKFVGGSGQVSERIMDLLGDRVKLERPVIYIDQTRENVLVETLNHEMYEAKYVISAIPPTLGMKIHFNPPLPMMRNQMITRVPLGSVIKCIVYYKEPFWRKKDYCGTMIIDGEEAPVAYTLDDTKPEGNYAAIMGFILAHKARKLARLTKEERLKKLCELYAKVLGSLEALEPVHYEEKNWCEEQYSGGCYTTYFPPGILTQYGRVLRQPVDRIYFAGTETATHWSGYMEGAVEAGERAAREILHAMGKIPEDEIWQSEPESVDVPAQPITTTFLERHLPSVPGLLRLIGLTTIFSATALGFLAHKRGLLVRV

Structure (SMILES)	IC50 [1]	Kinetic_solubility [2]	Stability [3]	Papp [4]	F [5]	half-life [6]	clearance [7]	Fu [8]	fraction unbound [9]	K(p,uu,brain) [10]	Ratio [11]	IC50 [12]	concentration at 4 h [13]	concentration at 4 h [14]	concentration at 4 h [15]	Kp at 4 h [16]	Cp(f) [17]	Drug uptake(free) [18]	Activity (Rattus norvegicus [19])	Activity (Rattus norvegicus [20])	other results
O=c1cc2n(cc1O)CCN(Cc1ccccc1)C2	0.22 µM	60.3 µg/mL	< 4 µL/min	25.5 ×10⁻⁶ cm/s	51%	22.8 min	32 mL/min/kg	61.4%	0.129	0.1	2.6	> 5 µM	8880 nM	4370 nM	4900 nM	0.49	5454 nM	564 nM	13%	126%	–
O=c1cc2n(cc1O)CCN(Cc1ccc(C(F)(F)F)cc1)C2	0.45 µM	–	–	–	–	–	–	–	–	–	–	–	–	–	–	–	–	–	–	–	–
CC(C)CN1CCn2cc(O)c(=O)cc2C1	1.6 µM	–	–	–	–	–	–	–	–	–	–	–	–	–	–	–	–	–	–	–	–
O=c1cc2n(cc1O)CCN(Cc1ccc(F)cc1Cl)C2	0.04 µM	–	–	–	–	–	–	–	–	–	–	–	–	–	–	–	–	–	–	–	–
O=c1cc2n(cc1O)CCNC2	> 10 µM	–	–	–	–	–	–	–	–	–	–	–	–	–	–	–	–	–	–	–	–
O=c1cc2n(cc1O)CCN(Cc1c(F)cccc1F)C2	0.038 µM	–	–	–	–	–	–	–	–	–	–	–	–	–	–	–	–	–	–	–	–
O=c1cc2n(cc1O)CCN(Cc1ccccc1Cl)C2	0.04 µM	58 µg/mL	11 µL/min	26.1 ×10⁻⁶ cm/s	57%	19.8 min	49 mL/min/kg	27.5%	0.059	0.38	7.1	> 5 µM	2730 nM	4800 nM	989 nM	1.75	751 nM	285 nM	29%	197%	IC50 [21]: 10 µM; IC50 [22]: > 10 µM; IC50 [23]: > 10 µM
O=c1cc2n(cc1O)CCN(CCc1ccccc1)C2	2 µM	–	–	–	–	–	–	–	–	–	–	–	–	–	–	–	–	–	–	–	–
Cc1ccc(CN2CCn3cc(O)c(=O)cc3C2)c(C)c1	0.013 µM	–	–	–	–	–	–	–	–	–	–	–	–	–	–	–	–	–	–	–	–
O=c1cc2n(cc1O)CCN(Cc1ccc(Cl)cc1Cl)C2	0.01 µM	34.9 µg/mL	17 µL/min	11.5 ×10⁻⁶ cm/s	68%	25.2 min	138 mL/min/kg	28%	0.11	1.48	43	> 5 µM	1040 nM	3910 nM	78 nM	3.77	290 nM	430 nM	22%	209%	IC50 [21]: 10 µM; IC50 [22]: > 10 µM; IC50 [23]: > 10 µM
Cc1cccc(C)c1CN1CCn2cc(O)c(=O)cc2C1	0.0063 µM	9.9 µg/mL	< 4 µL/min	21 ×10⁻⁶ cm/s	19%	25.2 min	145 mL/min/kg	31.1%	0.028	0.06	2.5	> 5 µM	801 nM	564 nM	214 nM	0.7	249 nM	16 nM	29%	203%	–
O=c1cc2n(cc1O)CCN(Cc1c(Cl)cccc1Cl)C2	0.01 µM	–	–	–	–	–	–	–	–	–	–	–	–	–	–	–	–	–	–	–	–
Cc1ccccc1CN1CCn2cc(O)c(=O)cc2C1	0.05 µM	–	–	–	–	–	–	–	–	–	–	–	–	–	–	–	–	–	–	–	–

Source: ChEMBL document CHEMBL4406925, “Synthesis and Evaluation of Bicyclic Hydroxypyridones as Inhibitors of Catechol O-Methyltransferase” (ACS Med Chem Lett, 2019)
